# According to ChEMBL document CHEMBL1806372, “Cytotoxic ring A-modified steroid analogues derived from Grundmann's ketone” (Eur J Med Chem, 2011):
# Experiments:
# [1] = Antibacterial activity against Pseudomonas antimicrobica assessed as zone of inhibition at 5 uL and 32 degC after 36 hrs by disk diffusion method; type: functional, Burkholderia gladioli
# Outline: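 Disc diffusion on AC agar, each strain spread evenly over the medium; test compounds given as 1% (w/v) DMSO solutions. Plates covered and incubated 36 h at 32 °C, then the diameter of the zone of inhibited growth measured in mm. Tetracycline served as antibacterial reference.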
# COLO 205 = assay: Cytotoxicity against human COLO205 cells after 48 hrs by sulforhodamine B assay; type: functional; conditions: COLO 205, 48 h, read-out: LC50 (the source's name)
# Outline: (§1)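 NCI 60 human tumour cell line panel run to the NCI protocol. GI50, TGI and LC50 come from log concentration vs % growth inhibition curves for each cell line. Lines insensitive at the top concentration are reported with ">".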
# HCT-15 [2] = assay: Cytotoxicity against human HCT15 cells after 48 hrs by sulforhodamine B assay; type: functional; conditions: HCT-15, 48 h, read-out: LC50 (the source's name); outline: as §1
# KM12 [3] = assay: Cytotoxicity against human KM12 cells after 48 hrs by sulforhodamine B assay; type: functional; conditions: KM12, 48 h, read-out: LC50 (the source's name); outline: as §1
# SF-268 = assay: Cytotoxicity against human SF268 cells after 48 hrs by sulforhodamine B assay; type: functional; conditions: SF-268, 48 h, read-out: LC50 (the source's name); outline: as §1
# LOX IMVI = assay: Cytotoxicity against human LOXIMVI cells after 48 hrs by sulforhodamine B assay; type: functional; conditions: read-out: LC50 (the source's name); outline: as §1
# Malme-3M = assay: Cytotoxicity against human MALME-3M cells after 48 hrs by sulforhodamine B assay; type: functional; conditions: read-out: LC50 (the source's name); outline: as §1
# MDA-MB-435 = assay: Cytotoxicity against human MDA-MB-435 cells after 48 hrs by sulforhodamine B assay; type: functional; conditions: MDA-MB-435, 48 h, read-out: LC50 (the source's name); outline: as §1
# UACC-257 = assay: Cytotoxicity against human UACC257 cells after 48 hrs by sulforhodamine B assay; type: functional; conditions: UACC-257, 48 h, read-out: LC50 (the source's name)
# OVCAR-4 = assay: Cytotoxicity against human OVCAR4 cells after 48 hrs by sulforhodamine B assay; type: functional; conditions: OVCAR-4, 48 h, read-out: LC50 (the source's name); outline: as §1
# NCI/ADR-RES = assay: Cytotoxicity against human NCI/ADR-RES cells after 48 hrs by sulforhodamine B assay; type: functional; conditions: read-out: LC50 (the source's name); outline: as §1
# TK-10 = assay: Cytotoxicity against human TK10 cells after 48 hrs by sulforhodamine B assay; type: functional; conditions: TK-10, 48 h, read-out: LC50 (the source's name)
# PC-3 = assay: Cytotoxicity against human PC3 cells after 48 hrs by sulforhodamine B assay; type: functional; conditions: PC-3, 48 h, read-out: LC50 (the source's name); outline: as §1
# BT-549 = assay: Cytotoxicity against human BT549 cells after 48 hrs by sulforhodamine B assay; type: functional; conditions: BT-549, 48 h, read-out: LC50 (the source's name); outline: as §1
# OVCAR-8 = assay: Growth inhibition of human OVCAR8 cells after 48 hrs by sulforhodamine B assay; type: functional; conditions: OVCAR-8, 48 h
# Outline: (§2)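 GI50, TGI and LC50 were derived from log concentration versus % growth inhibition curves for each cell line. GI50 is the concentration giving a 50% decrease in net cell growth. Insensitive lines are reported as greater than the highest concentration.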
# 786-0 = assay: Growth inhibition of human 786-0 cells after 48 hrs by sulforhodamine B assay; type: functional; conditions: 786-0, 48 h
# Outline: (§3)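 From log concentration versus % growth curves, GI50 (50% decrease in net growth), TGI (total growth inhibition) and LC50 (net 50% loss of initial cells) are derived for each line.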
# A498 = assay: Growth inhibition of human A498 cells after 48 hrs by sulforhodamine B assay; type: functional; conditions: A498, 48 h; outline: as §3
# CAKI-1 = assay: Growth inhibition of human Caki1 cells after 48 hrs by sulforhodamine B assay; type: functional; conditions: CAKI-1, 48 h; outline: as §3
# SN12C = assay: Growth inhibition of human SN12C cells after 48 hrs by sulforhodamine B assay; type: functional
# Outline: (§4)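 NCI 60-cell panel five-dose assay. GI50, TGI and LC50 are derived from log concentration versus % growth inhibition curves. Cell lines insensitive at the top concentration are given a ">" prefix.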
# DU-145 = assay: Growth inhibition of human DU145 cells after 48 hrs by sulforhodamine B assay; type: functional; conditions: DU-145, 48 h; outline: as §3
# MDA-MB-231 = assay: Growth inhibition of human MDA-MB-231 cells after 48 hrs by sulforhodamine B assay; type: functional; conditions: MDA-MB-231, 48 h; outline: as §2
# MDA-MB-468 = assay: Growth inhibition of human MDA-MB-468 cells after 48 hrs by sulforhodamine B assay; type: functional; conditions: MDA-MB-468, 48 h; outline: as §2
# CCRF-CEM [4] = assay: Cytotoxicity against human CCRF-CEM cells after 48 hrs by sulforhodamine B assay; type: functional; conditions: read-out: LC50 (the source's name); outline: as §1
# HL-60(TB) = assay: Cytotoxicity against human HL-60(TB) cells after 48 hrs by sulforhodamine B assay; type: functional; conditions: HL-60, 48 h, read-out: LC50 (the source's name); outline: as §1
# NCI-H322M [5] = assay: Cytotoxicity against human NCI-H322M cells after 48 hrs by sulforhodamine B assay; type: functional; conditions: read-out: LC50 (the source's name); outline: as §1
# CCRF-CEM [6] = assay: Growth inhibition of human CCRF-CEM cells after 48 hrs by sulforhodamine B assay; type: functional; outline: as §3
# K562 = assay: Growth inhibition of human K562 cells after 48 hrs by sulforhodamine B assay; type: functional; conditions: K562, 48 h; outline: as §3
# NCI-H322M [7] = assay: Growth inhibition of human NCI-H322M cells after 48 hrs by sulforhodamine B assay; type: functional; outline: as §2
# NCI-H460 = assay: Growth inhibition of human NCI-H460 cells after 48 hrs by sulforhodamine B assay; type: functional; conditions: NCI-H460, 48 h; outline: as §2
# HCC 2998 = assay: Growth inhibition of human HCC2998 cells after 48 hrs by sulforhodamine B assay; type: functional; conditions: HCC 2998, 48 h; outline: as §3
# HCT-116 = assay: Growth inhibition of human HCT116 cells after 48 hrs by sulforhodamine B assay; type: functional; conditions: HCT-116, 48 h; outline: as §3
# HCT-15 [8] = assay: Growth inhibition of human HCT15 cells after 48 hrs by sulforhodamine B assay; type: functional; conditions: HCT-15, 48 h; outline: as §3
# KM12 [9] = assay: Growth inhibition of human KM12 cells after 48 hrs by sulforhodamine B assay; type: functional; conditions: KM12, 48 h; outline: as §3
# SNB-19 = assay: Growth inhibition of human SNB19 cells after 48 hrs by sulforhodamine B assay; type: functional; conditions: SNB-19, 48 h; outline: as §4
# M14 = assay: Growth inhibition of human M14 cells after 48 hrs by sulforhodamine B assay; type: functional; conditions: M14, 48 h; outline: as §3
# OVCAR-3 = assay: Growth inhibition of human OVCAR3 cells after 48 hrs by sulforhodamine B assay; type: functional; conditions: OVCAR-3, 48 h; outline: as §2
structure (smiles),measurement,setting,value
CC(C)CCC[C@@H](C)[C@H]1CC[C@H]2[C@@H]3CCN4C(=O)CCC(=O)N4[C@@H]3CC[C@]12C,diameter of the inhibition zone (DIZ),[1],12 mm
CC(C)CCC[C@@H](C)[C@H]1CC[C@H]2C3=CCn4c(=O)ccc(=O)n4[C@@H]3CC[C@]12C,CC50,COLO 205,2.36 µM
same,CC50,HCT-15 [2],> 100 µM
same,CC50,KM12 [3],4.44 µM
same,CC50,SF-268,5.7 µM
same,CC50,LOX IMVI,3.52 µM
same,CC50,Malme-3M,6.38 µM
same,CC50,MDA-MB-435,7.68 µM
same,CC50,UACC-257,4.32 µM
same,CC50,OVCAR-4,5.63 µM
same,CC50,NCI/ADR-RES,2.28 µM
same,CC50,TK-10,3.6 µM
same,CC50,PC-3,4.83 µM
same,CC50,BT-549,2.97 µM
same,GI50,OVCAR-8,0.317 µM
same,TGI,OVCAR-8,1.58 µM
same,GI50,786-0,0.713 µM
same,TGI,786-0,1.95 µM
same,GI50,A498,1.06 µM
same,TGI,A498,2.27 µM
same,GI50,CAKI-1,0.179 µM
same,TGI,CAKI-1,0.577 µM
same,GI50,SN12C,0.388 µM
same,TGI,SN12C,1.69 µM
same,GI50,DU-145,1.04 µM
same,TGI,DU-145,2.26 µM
same,GI50,MDA-MB-231,1.04 µM
same,TGI,MDA-MB-231,2.54 µM
same,GI50,MDA-MB-468,0.628 µM
same,TGI,MDA-MB-468,2.56 µM
same,CC50,CCRF-CEM [4],> 100 µM
same,CC50,HL-60(TB),> 100 µM
same,CC50,NCI-H322M [5],5.84 µM
same,diameter of the inhibition zone (DIZ),[1],8 mm
same,GI50,CCRF-CEM [6],0.36 µM
same,TGI,CCRF-CEM [6],> 100 µM
same,GI50,K562,0.309 µM
same,TGI,K562,2.02 µM
same,GI50,NCI-H322M [7],1.45 µM
same,TGI,NCI-H322M [7],2.91 µM
same,GI50,NCI-H460,0.739 µM
same,TGI,NCI-H460,2.25 µM
same,GI50,HCC 2998,0.431 µM
same,TGI,HCC 2998,1.64 µM
same,GI50,HCT-116,0.142 µM
same,TGI,HCT-116,0.291 µM
same,GI50,HCT-15 [8],0.418 µM
same,TGI,HCT-15 [8],2.22 µM
same,GI50,KM12 [9],0.443 µM
same,TGI,KM12 [9],1.51 µM
same,GI50,SNB-19,1.52 µM
same,TGI,SNB-19,3.02 µM
same,GI50,M14,0.285 µM
same,TGI,M14,1.01 µM
same,GI50,OVCAR-3,0.861 µM
same,TGI,OVCAR-3,2.11 µM
CC(C)CCC[C@@H](C)[C@H]1CC[C@H]2C3=CC[C@@H]4C(=O)C=CC(=O)[C@@H]4[C@@H]3CC[C@]12C,CC50,COLO 205,> 0.536 µM
same,CC50,HCT-15 [2],> 100 µM
same,CC50,KM12 [3],> 100 µM
same,CC50,SF-268,> 100 µM
same,CC50,LOX IMVI,> 4.1 µM
same,CC50,Malme-3M,> 100 µM
same,CC50,MDA-MB-435,> 100 µM
same,CC50,UACC-257,> 100 µM
same,CC50,OVCAR-4,> 2.65 µM
same,CC50,NCI/ADR-RES,> 100 µM
same,CC50,TK-10,> 100 µM
same,CC50,PC-3,> 100 µM
same,CC50,BT-549,> 100 µM
same,GI50,OVCAR-8,0.058 µM
same,TGI,OVCAR-8,1.18 µM
same,GI50,786-0,0.311 µM
same,TGI,786-0,1.5 µM
same,GI50,A498,0.384 µM
same,TGI,A498,1.12 µM
same,GI50,CAKI-1,0.279 µM
same,TGI,CAKI-1,0.633 µM
same,GI50,SN12C,0.269 µM
same,TGI,SN12C,> 100 µM
same,GI50,DU-145,0.632 µM
same,TGI,DU-145,> 100 µM
same,GI50,MDA-MB-231,0.343 µM
same,TGI,MDA-MB-231,1.76 µM
same,GI50,MDA-MB-468,0.215 µM
same,TGI,MDA-MB-468,0.462 µM
same,CC50,CCRF-CEM [4],> 100 µM
same,CC50,HL-60(TB),> 100 µM
same,CC50,NCI-H322M [5],> 100 µM
same,GI50,CCRF-CEM [6],0.189 µM
same,TGI,CCRF-CEM [6],> 100 µM
same,GI50,K562,0.249 µM
same,TGI,K562,> 100 µM
same,GI50,NCI-H322M [7],0.305 µM
same,TGI,NCI-H322M [7],0.849 µM
same,GI50,NCI-H460,0.333 µM
same,TGI,NCI-H460,5.59 µM
same,GI50,HCC 2998,0.274 µM
same,TGI,HCC 2998,0.855 µM
same,GI50,HCT-116,0.055 µM
same,TGI,HCT-116,1.03 µM
same,GI50,HCT-15 [8],0.212 µM
same,GI50,KM12 [9],0.338 µM
same,TGI,KM12 [9],> 100 µM
same,GI50,SNB-19,0.654 µM
same,TGI,SNB-19,> 100 µM
same,GI50,M14,0.299 µM
same,GI50,OVCAR-3,0.502 µM
same,TGI,OVCAR-3,> 100 µM
